In brackets after ≈: the same amount, converted by molar mass.
Assays:
[1] = Selectivity ratio of IC50 for HEK293 cells to IC50 for human HT-29 cells; format: ADME, cell-based; conditions: HEK293 cells versus HT-29 cells, read-out: Ratio IC50
[2] = Selectivity ratio of IC50 for HEK293 cells to IC50 for human MCF7 cells; format: ADME, cell-based; conditions: HEK293 cells versus MCF7 cells, read-out: Ratio IC50
[3] = system: HEK293; test: Cytotoxicity against HEK293 cells assessed inhibition of cell proliferation after 3 days by MTT assay; conditions: Homo sapiens, HEK293, 72 h
[4] = system: MCF7; test: Cytotoxicity against human MCF7 cells assessed inhibition of cell proliferation after 3 days by MTT assay; conditions: MCF7, 72 h
[5] = system: HT-29; test: Cytotoxicity against human HT-29 cells assessed inhibition of cell proliferation after 3 days by MTT assay; conditions: HT-29, 72 h
[6] = system: HT-29; test: Inhibition of VEGF protein secretion in human HT-29 cells at 10 ug/mL after 72 hrs by ELISA relative to control; format: functional; set-up: scale not given: the % may be the effect or the level left
[7] = system: HT-29; test: Down regulation of VEGF gene expression in human HT-29 cells at 10 ug/mL after 48 hrs by RT-qPCR analysis relative to control; format: functional
In short: (§1)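 HT-29 or MCF-7 cells grown to 70–80% confluence, serum-starved 24 h, then exposed to compound in DMSO for 48 h; DMSO-only control. Total RNA extracted and transcript measured by RT-qPCR, normalized to β-actin and expressed as percentage of control. At least three measurements; mean ± SEM; one-sample t-test.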

[8] = system: HT-29; test: Down regulation of hTERT gene expression in human HT-29 cells at 10 ug/mL after 48 hrs by RT-qPCR analysis relative to control; format: functional; in short: as §1
[9] = system: HT-29; test: Down regulation of c-Myc gene expression in human HT-29 cells at 10 ug/mL after 48 hrs by RT-qPCR analysis relative to control; format: functional; in short: as §1

COc1cccc(/C=C/c2ccc(O)cc2)c1 [(E)-5-METHOXY-4'-STILBENOL]
selectivity ratio [1]: 0.9
selectivity ratio [2]: 1.1
IC50 [3]: 24 µg/mL (≈ 106 µM)
IC50 [4]: 21 µg/mL (≈ 92.8 µM)
IC50 [5]: 26 µg/mL (≈ 115 µM)

COc1cccc(/C=C/c2ccc(N)cc2)c1
selectivity ratio [1]: 1.1
selectivity ratio [2]: 0.3
Activity [6]: 74%
Activity [7]: 100%
Activity [8]: 81%
Activity [9]: 74%
IC50 [3]: 18 µg/mL (≈ 79.9 µM)
IC50 [4]: 52 µg/mL (≈ 231 µM)
IC50 [5]: 16.1 µg/mL (≈ 71.5 µM)

Nc1cccc(/C=C/c2cccc(O)c2)c1
selectivity ratio [1]: > 2.3
selectivity ratio [2]: > 1.8
Activity [6]: 92%
Activity [7]: 52%
Activity [8]: 58%
Activity [9]: 54%
IC50 [3]: > 100 µg/mL
IC50 [4]: 54 µg/mL (≈ 256 µM)
IC50 [5]: 43 µg/mL (≈ 204 µM)

Nc1cccc(/C=C/c2ccccc2O)c1
selectivity ratio [1]: 3.2
selectivity ratio [2]: 3.9
Activity [6]: 76%
Activity [7]: 38%
Activity [8]: 52%
Activity [9]: 37%
IC50 [3]: 96 µg/mL (≈ 454 µM)
IC50 [4]: 24.7 µg/mL (≈ 117 µM)
IC50 [5]: 30.4 µg/mL (≈ 144 µM)

Nc1ccccc1/C=C/c1cccc(O)c1
selectivity ratio [1]: 0.7
selectivity ratio [2]: 1.2
IC50 [3]: 20 µg/mL (≈ 94.7 µM)
IC50 [4]: 17 µg/mL (≈ 80.5 µM)
IC50 [5]: 30 µg/mL (≈ 142 µM)

Oc1ccc(/C=C/c2cccc(O)c2)cc1 [(E)-3,4'-STILBENDIOL]
selectivity ratio [1]: 0.2
selectivity ratio [2]: < 0.1
IC50 [3]: 1.1 µg/mL (≈ 5.18 µM)
IC50 [4]: 23 µg/mL (≈ 108 µM)
IC50 [5]: 6.9 µg/mL (≈ 32.5 µM)

CCCCCCCCCCCC(=O)Nc1cccc(/C=C/c2ccccc2)c1
selectivity ratio [1]: < 0.1
selectivity ratio [2]: 3.3
IC50 [3]: 11.6 µg/mL (≈ 30.7 µM)
IC50 [4]: 3.5 µg/mL (≈ 9.27 µM)
IC50 [5]: > 100 µg/mL

COc1ccc(/C=C/c2ccccc2O)cc1 [2-hydroxy-4'-methoxystilbene]
selectivity ratio [1]: 2.1
selectivity ratio [2]: 1.2
Activity [6]: 69%
Activity [7]: 41%
Activity [8]: 72%
Activity [9]: 58%
IC50 [3]: 21 µg/mL (≈ 92.8 µM)
IC50 [4]: 17 µg/mL (≈ 75.1 µM)
IC50 [5]: 10 µg/mL (≈ 44.2 µM)

Nc1ccccc1/C=C/c1ccc(O)cc1
selectivity ratio [1]: < 0.1
selectivity ratio [2]: < 0.1
IC50 [3]: 7 µg/mL (≈ 33.1 µM)
IC50 [4]: 79 µg/mL (≈ 374 µM)
IC50 [5]: > 100 µg/mL

CCCCCCCCCCCC(=O)Nc1ccc(/C=C/c2ccccc2)cc1
selectivity ratio [1]: < 0.1
selectivity ratio [2]: 1.7
IC50 [3]: 10 µg/mL (≈ 26.5 µM)
IC50 [4]: 5.8 µg/mL (≈ 15.4 µM)
IC50 [5]: > 100 µg/mL

Oc1cccc(/C=C/c2cccc(O)c2)c1
selectivity ratio [1]: 0.8
selectivity ratio [2]: 1
IC50 [3]: 21 µg/mL (≈ 98.9 µM)
IC50 [4]: 21 µg/mL (≈ 98.9 µM)
IC50 [5]: 25.9 µg/mL (≈ 122 µM)

Oc1ccc(/C=C/c2ccccc2O)cc1
selectivity ratio [1]: 0.8
selectivity ratio [2]: 0.8
IC50 [3]: 17.5 µg/mL (≈ 82.5 µM)
IC50 [4]: 21 µg/mL (≈ 98.9 µM)
IC50 [5]: 22 µg/mL (≈ 104 µM)

Nc1ccccc1/C=C/c1ccccc1O
selectivity ratio [1]: 0.7
selectivity ratio [2]: 0.7
IC50 [3]: 27 µg/mL (≈ 128 µM)
IC50 [4]: 39 µg/mL (≈ 185 µM)
IC50 [5]: 36 µg/mL (≈ 170 µM)

Nc1ccc(/C=C/c2ccccc2)cc1 [(E)-4-STYRYLANILINE]
selectivity ratio [1]: 2.6
selectivity ratio [2]: 0.7
Activity [6]: 78%
Activity [7]: 24%
Activity [8]: 65%
Activity [9]: 46%
IC50 [3]: 11.4 µg/mL (≈ 58.4 µM)
IC50 [4]: 16 µg/mL (≈ 81.9 µM)
IC50 [5]: 4.4 µg/mL (≈ 22.5 µM)

COc1ccccc1/C=C/c1cccc(N)c1
selectivity ratio [1]: 1.8
selectivity ratio [2]: 1.2
Activity [6]: 75%
Activity [7]: 67%
Activity [8]: 52%
Activity [9]: 45%
IC50 [3]: 45 µg/mL (≈ 200 µM)
IC50 [4]: 38.7 µg/mL (≈ 172 µM)
IC50 [5]: 25.3 µg/mL (≈ 112 µM)

COc1ccc(/C=C/c2cccc(N)c2)cc1
selectivity ratio [1]: 0.7
selectivity ratio [2]: 0.5
Activity [6]: 73%
Activity [7]: 89%
Activity [8]: 96%
Activity [9]: 100%
IC50 [3]: 11 µg/mL (≈ 48.8 µM)
IC50 [4]: 23 µg/mL (≈ 102 µM)
IC50 [5]: 16.3 µg/mL (≈ 72.4 µM)

COc1ccccc1/C=C/c1ccccc1N
selectivity ratio [1]: < 0.1
selectivity ratio [2]: < 0.1
IC50 [3]: 2.1 µg/mL (≈ 9.32 µM)
IC50 [4]: > 100 µg/mL
IC50 [5]: > 100 µg/mL

COc1cccc(/C=C/c2ccccc2N)c1
selectivity ratio [1]: < 0.1
selectivity ratio [2]: < 0.1
Activity [6]: 51%
Activity [7]: 100%
Activity [8]: 35%
Activity [9]: 79%
IC50 [3]: 0.5 µg/mL (≈ 2.22 µM)
IC50 [4]: 6.1 µg/mL (≈ 27.1 µM)
IC50 [5]: 21.2 µg/mL (≈ 94.1 µM)

Nc1ccc(/C=C/c2ccccc2O)cc1
selectivity ratio [1]: 0.6
selectivity ratio [2]: 1
IC50 [3]: 21.4 µg/mL (≈ 101 µM)
IC50 [4]: 23 µg/mL (≈ 109 µM)
IC50 [5]: 37 µg/mL (≈ 175 µM)

COc1ccccc1/C=C/c1ccccc1O
selectivity ratio [1]: 0.7
selectivity ratio [2]: 0.8
IC50 [3]: 15 µg/mL (≈ 66.3 µM)
IC50 [4]: 17.9 µg/mL (≈ 79.1 µM)
IC50 [5]: 23 µg/mL (≈ 102 µM)

COc1ccc(/C=C/c2ccccc2N)cc1
selectivity ratio [1]: < 0.1
selectivity ratio [2]: 1.4
IC50 [3]: 0.6 µg/mL (≈ 2.66 µM)
IC50 [4]: 0.4 µg/mL (≈ 1.78 µM)
IC50 [5]: 73 µg/mL (≈ 324 µM)

COc1ccccc1/C=C/c1ccc(N)cc1
selectivity ratio [1]: < 0.1
selectivity ratio [2]: 0.3
IC50 [3]: 1 µg/mL (≈ 4.44 µM)
IC50 [4]: 3.2 µg/mL (≈ 14.2 µM)
IC50 [5]: 22 µg/mL (≈ 97.7 µM)

COc1cccc(/C=C/c2cccc(N)c2)c1
selectivity ratio [1]: 0.8
selectivity ratio [2]: 0.5
Activity [6]: 73%
Activity [7]: 23%
Activity [8]: 100%
Activity [9]: 34%
IC50 [3]: 16 µg/mL (≈ 71 µM)
IC50 [4]: 34 µg/mL (≈ 151 µM)
IC50 [5]: 19.6 µg/mL (≈ 87 µM)

COc1ccccc1/C=C/c1cccc(O)c1
selectivity ratio [1]: 1.4
selectivity ratio [2]: 1
Activity [6]: 69%
Activity [7]: 77%
Activity [8]: 52%
Activity [9]: 100%
IC50 [3]: 24 µg/mL (≈ 106 µM)
IC50 [4]: 24.3 µg/mL (≈ 107 µM)
IC50 [5]: 17 µg/mL (≈ 75.1 µM)

CCCCCCCCCCCC(=O)Nc1ccccc1/C=C/c1ccccc1
selectivity ratio [1]: 6.4
selectivity ratio [2]: 1.3
Activity [6]: 79%
Activity [7]: 37%
Activity [8]: 53%
Activity [9]: 45%
IC50 [3]: 16 µg/mL (≈ 42.4 µM)
IC50 [4]: 12 µg/mL (≈ 31.8 µM)
IC50 [5]: 2.5 µg/mL (≈ 6.62 µM)

Nc1cccc(/C=C/c2ccc(O)cc2)c1
selectivity ratio [1]: 0.1
selectivity ratio [2]: 1.2
IC50 [3]: 7 µg/mL (≈ 33.1 µM)
IC50 [4]: 6 µg/mL (≈ 28.4 µM)
IC50 [5]: 51 µg/mL (≈ 241 µM)

Nc1ccc(/C=C/c2ccc(O)cc2)cc1
selectivity ratio [1]: 0.03
selectivity ratio [2]: 0.4
IC50 [3]: 0.8 µg/mL (≈ 3.79 µM)
IC50 [4]: 2.2 µg/mL (≈ 10.4 µM)
IC50 [5]: 30.6 µg/mL (≈ 145 µM)

Oc1ccccc1/C=C/c1ccccc1O
selectivity ratio [1]: 0.9
selectivity ratio [2]: 1.1
IC50 [3]: 24.3 µg/mL (≈ 114 µM)
IC50 [4]: 23 µg/mL (≈ 108 µM)
IC50 [5]: 25 µg/mL (≈ 118 µM)

COc1ccc(/C=C/c2ccc(O)cc2)cc1
selectivity ratio [1]: 0.2
selectivity ratio [2]: 0.3
IC50 [3]: 3.9 µg/mL (≈ 17.2 µM)
IC50 [4]: 11.3 µg/mL (≈ 49.9 µM)
IC50 [5]: 17.4 µg/mL (≈ 76.9 µM)

Oc1ccc(/C=C/c2ccc(O)cc2)cc1 [TRANS-4,4'-DIHYDROXYSTILBENE]
selectivity ratio [1]: < 0.1
selectivity ratio [2]: 0.2
IC50 [3]: 1.2 µg/mL (≈ 5.65 µM)
IC50 [4]: 6.8 µg/mL (≈ 32 µM)
IC50 [5]: > 100 µg/mL

COc1cccc(/C=C/c2ccccc2O)c1
selectivity ratio [1]: 0.8
selectivity ratio [2]: 1.1
IC50 [3]: 20 µg/mL (≈ 88.4 µM)
IC50 [4]: 18 µg/mL (≈ 79.5 µM)
IC50 [5]: 26 µg/mL (≈ 115 µM)

Oc1cccc(/C=C/c2ccccc2O)c1
selectivity ratio [1]: 0.7
selectivity ratio [2]: 0.9
IC50 [3]: 18 µg/mL (≈ 84.8 µM)
IC50 [4]: 20.1 µg/mL (≈ 94.7 µM)
IC50 [5]: 27 µg/mL (≈ 127 µM)

Nc1ccc(/C=C/c2cccc(O)c2)cc1
selectivity ratio [1]: 0.6
selectivity ratio [2]: 1
IC50 [3]: 25 µg/mL (≈ 118 µM)
IC50 [4]: 24.8 µg/mL (≈ 117 µM)
IC50 [5]: 42 µg/mL (≈ 199 µM)
